Calls of active or inactive are those of the source. The rule behind the calls is not given here.

Usually IC50 stands for the concentration at which inhibition is half-maximal.

Experiment [1] is described as follows: Antiproliferative activity against human SB-590885-resistant 451Lu cells assessed as reduction in cell viability measured after 48 hrs by MTS assay. Format: functional. To be noted: Homo sapiens, 451Lu, 48 h; read-out: IC50. A digest of the protocol: (§1)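 Melanoma lines were grown in RPMI-1640 with Glutamax at 37 °C and 5% CO2. The resistant 451 Lu-R and MEL 1617-R sublines were maintained with 1 µM PLX4720. Cells were incubated with vehicle or inhibitor over a dose range, and viability was read by MTS assay in triplicate.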
Background: Tetrazolium assays rely on reduction of a dye to a coloured formazan, in cell work by metabolically active cells.

The test system of a further experiment is IGROV-1. The experiment in a line: Anticancer activity against human IGROV-1 cells assessed as cell growth inhibition at 10 uM measured after 48 hrs by SRB assay relative to control. The class given is functional. To be noted: read-out: GI. A digest of the protocol:
(§2)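 NCI 60-cell-line screen. Cells in RPMI with 5% FBS were plated at 5,000–40,000 cells/well by doubling time and preincubated 24 h at 37 °C. Compound was added at a single 10 µM for 48 h, then cells were fixed with cold TCA (10% final) and stained with 0.4% SRB. Absorbance at 515 nm gave percent growth versus untreated control and time-zero cells.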

Experiment [2] deals with T1, Signal transducer and activator of transcription 3 (Homo sapiens, UniProt P40763). Nature of the experiment: Inhibition of STAT3 phosphorylation at S727 residue in human SB-590885-resistant MEL1617 cells at 10 to 25 uM measured after 12 hrs by Western blot analysis. The class given is cell-based. To be noted: dose 10-25 µM. Put shortly: (§3)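 451 Lu and MEL 1617 pairs, sensitive and resistant; resistant lines maintained in RPMI with 1 µM PLX4720. Treated with 10 and 25 µM for 12 h versus DMSO. Lysates (60 µg protein, 10% SDS-PAGE) immunoblotted for Ser727- and Tyr705-phospho-STAT3, total STAT3, total PAX3, with actin.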
On the technique in general: A western blot detects proteins with antibodies after separation by electrophoresis.

A short description of experiment [3]: Antiproliferative activity against human SB-590885-sensitive MEL1617 cells assessed as reduction in cell viability measured after 48 hrs by MTS assay. The class given is functional, cell-based. The settings on record: MEL1617, 48 h. A digest of the protocol: as §1
In experiment [4] the target is Signal transducer and activator of transcription 6 (Homo sapiens) (UniProt P42226). Nature of the experiment: Inhibition of STAT6 phosphorylation at Y641 residues in human A-375 cells at 50 uM after 20 hrs by Western blotting analysis. Format: cell-based. Put shortly:
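A375 cells exposed to a dose range of inhibitor for 20 h (overnight), up to 50 µM; lysates immunoblotted for phospho-STAT1 Y701, phospho-STAT5 Y694 and phospho-STAT6 Y641, with actin and/or vinculin as loading controls.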

The test system of experiment [5] is A-375. Nature of the experiment: Cell cycle arrest in human A-375 cells assessed as accumulation at G2-phase at 10 uM measured after 24 hrs by […] (reference value: 9.14 to 10.5%). The class given is functional.
Experiment [6] has as its target T1, Signal transducer and activator of transcription 3. Nature of the experiment: Inhibition of IRDY 700 oligonucleotide binding to STAT3 in human A-375 cell nuclear extract measured after overnight incubation by electrophoretic mobility shift assay. To be noted: dose 10-25 µM. Put shortly:
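A375 cells were treated overnight with inhibitor doses or DMSO in full RPMI. Nuclear extracts were prepared by low-salt lysis followed by high-salt extraction, with protease and phosphatase inhibitors. EMSA used 5 µg extract per reaction with IRDye 700 STAT3 consensus oligo; competitor and mutant oligos served as controls, and a STAT3-immunoprecipitated extract was included.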
For orientation: A gel shift assay detects complexes by their altered migration in electrophoresis.

Experiment [7] in a line: Antiproliferative activity against human SB-590885-sensitive 451Lu cells assessed as reduction in cell viability measured after 48 hrs by MTS assay. The class given is functional. Put shortly: as §1
The subject of experiment [8] is A-375. Nature of the experiment: Cell cycle arrest in human A-375 cells assessed as accumulation at G2-phase at 25 uM measured after 24 hrs by […] (reference value: 9.14 to 10.5%). The class given is functional.
Experiment [9] concerns the target T1, Signal transducer and activator of transcription 3. Nature of the experiment: Displacement of FAM-labeled 5-GpYLPQTV-NH2 from recombinant GST-tagged STAT3 (unknown origin) preincubated for 30 mins followed by FAM-labeled 5-GpYLPQTV-NH2 addition and measured after 30 mins by fluorescence assay. The settings on record: for inhibition: time 60.0 min. A digest of the protocol: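 GST-STAT3 (2 µM) was bound to GST beads for 1 h at 4 °C in PBS with 0.1% β-mercaptoethanol, then washed. Bead slurry was incubated with compound dilutions (2.25% DMSO, duplicate) and FAM-GpYLPQTV-NH2 peptide. Resin was washed by vacuum filtration and fluorescence read at ex 485/em 535 nm. % displacement was set against the no-compound signal; two independent experiments.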

The subject of experiment [10] is A-375. The experiment in a line: Cell cycle arrest in human A-375 cells assessed as accumulation at G1-phase at 10 uM measured after 24 hrs by […] (reference value: 55.5 to 56.2%). Format: functional.
The test system of experiment [11] is A-375. Nature of the experiment: Cell cycle arrest in human A-375 cells assessed as accumulation at S-phase at 25 uM measured after 24 hrs by […] (reference value: 33.6 to 33.7%). Format: functional.
Experiment [12] deals with T1, Signal transducer and activator of transcription 3. Nature of the experiment: Inhibition of STAT3 in human SB-590885-sensitive MEL1617 cells assessed as reduction in PAX3 expression at 10 to 25 uM measured after 12 hrs by Western blot analysis. Format: cell-based. The settings on record: dose 10-25 µM. A digest of the protocol:
as §3

For another experiment, the system named is MOLT-4. Nature of the experiment: Anticancer activity against human MOLT-4 cells assessed as cell growth inhibition at 10 uM measured after 48 hrs by SRB assay relative to control. The class given is functional. The settings on record: read-out: GI. Put shortly:
as §2

Experiment [13] addresses T1, Signal transducer and activator of transcription 3. Nature of the experiment: Inhibition of STAT3 phosphorylation at Y705 residue in human SB-590885-sensitive MEL1617 cells at 10 to 25 uM measured after 12 hrs by Western blot analysis. The settings on record: dose 10-25 µM. Format: cell-based. Put shortly: as §3
Experiment [14] has as its system A-375. Nature of the experiment: Cytotoxicity against human A-375 cells assessed as inhibition of cell proliferation measured after 48 hrs by MTS assay. Format: functional, cell-based. The settings on record: A-375, 48 h. Put shortly: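 Cells were exposed to a dose range of inhibitor for 48 h, and viability was read by MTS assay in triplicate. GI50 was taken as the concentration giving 50% growth inhibition, averaged from three independent experiments. A375 was cultured in RPMI-1640 with Glutamax. A549 and NCI-H157 were kept in RPMI-1640, and MIA PaCa-2 and U87-MG in DMEM.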

The target in experiment [15] is T1, Signal transducer and activator of transcription 3. Nature of the experiment: Inhibition of STAT3 in human SB-590885-resistant MEL1617 cells assessed as reduction in PAX3 expression at 10 to 25 uM measured after 12 hrs by Western blot analysis. Format: cell-based. To be noted: dose 10-25 µM. Put shortly:
as §3

Experiment [16] has the same target. The experiment in a line: Inhibition of STAT3 in human SB-590885-sensitive MEL1617 cells assessed as reduction in STAT3 transcriptional activity measured after 12 hrs by Dual-luciferase reporter gene assay. Format: cell-based. Put shortly: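 Cells co-transfected with inducible STAT3-responsive firefly luciferase and constitutive Renilla luciferase constructs (40:1) using Lipofectamine 3000. After 48 h, dose series in DMSO vehicle applied for 12 h, followed by dual-luciferase readout. Firefly signal normalized to Renilla and compared with untreated cells. Run in triplicate; IC50 taken from dose–response curves.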

In experiment [17] the target is Mitogen-activated protein kinase; ERK1/ERK2 (Homo sapiens) (UniProt P27361+P28482). The experiment in a line: Inhibition of ERK1/2 phosphorylation in human A-375 cells at 5 to 50 uM after 12 hrs by Western blotting analysis. Format: cell-based. To be noted: dose 5-50 µM.
Experiment [18] relates to A-375. The experiment in a line: Cell cycle arrest in human A-375 cells assessed as increase in accumulation at G1-phase measured after 24 hrs by […]. The class given is functional, cell-based. The settings on record: dose 10-25 µM.

T1 sequence (P40763 whole entry): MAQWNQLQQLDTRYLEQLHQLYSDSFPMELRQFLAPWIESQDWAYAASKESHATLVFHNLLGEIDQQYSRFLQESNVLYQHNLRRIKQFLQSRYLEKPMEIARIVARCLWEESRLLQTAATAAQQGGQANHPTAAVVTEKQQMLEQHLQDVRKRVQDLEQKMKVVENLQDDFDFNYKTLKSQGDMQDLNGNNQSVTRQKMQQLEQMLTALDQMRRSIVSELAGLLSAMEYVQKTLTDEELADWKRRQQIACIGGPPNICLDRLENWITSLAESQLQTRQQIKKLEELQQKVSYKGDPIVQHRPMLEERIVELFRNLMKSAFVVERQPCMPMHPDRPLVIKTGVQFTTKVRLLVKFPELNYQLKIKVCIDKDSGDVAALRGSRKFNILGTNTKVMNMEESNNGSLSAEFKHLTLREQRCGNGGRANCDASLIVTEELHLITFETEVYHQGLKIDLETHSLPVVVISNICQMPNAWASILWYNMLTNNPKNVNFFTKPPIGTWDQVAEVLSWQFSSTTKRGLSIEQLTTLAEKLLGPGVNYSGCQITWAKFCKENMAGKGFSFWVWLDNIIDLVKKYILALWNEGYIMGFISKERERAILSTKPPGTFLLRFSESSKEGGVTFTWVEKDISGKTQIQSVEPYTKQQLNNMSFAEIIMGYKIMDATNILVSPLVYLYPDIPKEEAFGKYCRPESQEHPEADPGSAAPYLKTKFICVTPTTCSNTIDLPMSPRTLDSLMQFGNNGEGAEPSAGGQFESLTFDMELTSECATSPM
Sequence of Signal transducer and activator of transcription 6 (Homo sapiens) (P42226 whole entry): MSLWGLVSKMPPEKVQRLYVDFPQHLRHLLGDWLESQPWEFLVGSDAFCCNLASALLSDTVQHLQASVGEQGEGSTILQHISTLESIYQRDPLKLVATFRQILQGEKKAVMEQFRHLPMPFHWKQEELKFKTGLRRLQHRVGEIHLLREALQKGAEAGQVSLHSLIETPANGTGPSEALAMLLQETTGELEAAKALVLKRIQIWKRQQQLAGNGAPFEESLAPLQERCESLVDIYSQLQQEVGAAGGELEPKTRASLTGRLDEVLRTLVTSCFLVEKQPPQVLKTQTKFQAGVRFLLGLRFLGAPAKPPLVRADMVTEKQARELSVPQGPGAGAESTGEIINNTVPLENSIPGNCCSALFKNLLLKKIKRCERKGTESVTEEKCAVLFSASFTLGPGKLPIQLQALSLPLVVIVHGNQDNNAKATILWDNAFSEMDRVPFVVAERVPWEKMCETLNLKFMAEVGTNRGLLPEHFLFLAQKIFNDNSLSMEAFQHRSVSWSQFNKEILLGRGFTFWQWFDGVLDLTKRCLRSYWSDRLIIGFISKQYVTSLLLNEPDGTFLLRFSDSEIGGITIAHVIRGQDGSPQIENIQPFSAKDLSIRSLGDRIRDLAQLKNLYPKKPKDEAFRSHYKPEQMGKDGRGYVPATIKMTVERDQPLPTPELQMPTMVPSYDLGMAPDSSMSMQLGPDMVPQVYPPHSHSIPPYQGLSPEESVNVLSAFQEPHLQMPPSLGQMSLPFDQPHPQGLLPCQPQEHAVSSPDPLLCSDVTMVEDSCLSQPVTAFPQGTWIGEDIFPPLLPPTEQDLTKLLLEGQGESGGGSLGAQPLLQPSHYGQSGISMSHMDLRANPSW
Sequence of Mitogen-activated protein kinase; ERK1/ERK2 (Homo sapiens) (P27361 whole entry, looked up): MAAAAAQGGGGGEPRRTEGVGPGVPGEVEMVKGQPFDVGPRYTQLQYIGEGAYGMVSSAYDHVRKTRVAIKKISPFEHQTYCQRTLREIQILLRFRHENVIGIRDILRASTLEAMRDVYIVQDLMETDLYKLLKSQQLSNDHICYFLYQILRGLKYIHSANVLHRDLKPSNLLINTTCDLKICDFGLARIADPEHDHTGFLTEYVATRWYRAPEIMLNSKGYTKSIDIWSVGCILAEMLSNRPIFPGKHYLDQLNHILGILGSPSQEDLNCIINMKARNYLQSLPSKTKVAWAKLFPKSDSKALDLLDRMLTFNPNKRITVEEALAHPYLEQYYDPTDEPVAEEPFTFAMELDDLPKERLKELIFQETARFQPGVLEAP
Sequence of Mitogen-activated protein kinase; ERK1/ERK2 (Homo sapiens) (P28482 whole entry, looked up): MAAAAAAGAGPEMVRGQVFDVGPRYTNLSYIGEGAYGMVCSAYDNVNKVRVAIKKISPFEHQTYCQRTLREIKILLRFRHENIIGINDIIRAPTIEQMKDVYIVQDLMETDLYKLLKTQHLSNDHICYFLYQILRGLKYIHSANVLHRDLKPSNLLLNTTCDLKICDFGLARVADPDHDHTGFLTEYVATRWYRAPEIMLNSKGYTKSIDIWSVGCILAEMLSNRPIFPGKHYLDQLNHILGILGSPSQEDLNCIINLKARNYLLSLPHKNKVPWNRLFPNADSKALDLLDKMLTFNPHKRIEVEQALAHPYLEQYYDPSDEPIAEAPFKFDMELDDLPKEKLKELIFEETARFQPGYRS

Regarding `C=CCn1c(SCC(=O)Nc2ccc(/C(C)=N\O)cc2)nnc1-c1cc(-c2ccc(Cl)cc2)nc2ccccc12`, the IC50 in experiment [1] is 47 µM; in experiment [3], 46.1 µM; in experiment [7] it was 11.3 µM; in [9], 0.25 µM; with A-375 [14], 1.9 µM; in experiment [16], 21.4 µM. Also, the inhibition of growth at 10 µM in the experiment with IGROV-1 and in the experiment on MOLT-4 was 100% each time. The inhibition entry in experiment [2], in experiment [12], in experiment [13] and in experiment [15] was “Active” throughout. For the same compound, the inhibition entry in experiment [4] and in experiment [17] was “inactive” each time. Moreover, the Activity is 14.9% in the experiment with A-375 [5]; 15.7% with A-375 [8]; 56.7% in the experiment on A-375 [10]; 21.4% with A-375 [11]; “Dose-dependent effect” in the experiment with A-375 [18]. For the same compound, the inhibition entry in experiment [6] and in experiment [9] was “Dose-dependent effect” throughout.

For the compound `C=CCn1c(SCC(=O)Nc2ccc(/C(C)=N\O)cc2)nnc1-c1cc(-c2ccccc2)nc2ccccc12`, the IC50 was 7.8 µM in experiment [1]; 8.4 µM in experiment [3]; 1.77 µM in [7]; 0.32 µM in experiment [9]; 7.7 µM with A-375 [14]; 10.3 µM in [16]. In addition, the inhibition of growth at 10 µM in the experiment with IGROV-1 and in the experiment on MOLT-4 was 76% each time. Moreover, the inhibition entry in experiment [2], in experiment [12], in [13] and in [15] was “Active” each time. In addition, the inhibition entry in experiment [4] and in experiment [17] was “inactive” each time. For the same compound, the Activity in the experiment with A-375 [5] is 14.9%; in the experiment on A-375 [8], 11.2%; in the experiment on A-375 [10] it was 63%; in the experiment on A-375 [11], 12.3%; in the experiment on A-375 [18], “Dose-dependent effect”. For the same compound, the inhibition entry in experiment [6] and in [9] was “Dose-dependent effect” each time.

The record behind these values is ChEMBL document CHEMBL4715843, “NO-releasing STAT3 inhibitors suppress BRAF-mutant melanoma growth” (Eur J Med Chem, 2020).
